This is an account of results in ChEMBL document CHEMBL3102739, “Synthesis and antiproliferative activity of conformationally restricted 1,2,3-triazole analogues of combretastatins in the sea urchin embryo model and against human cancer cell lines” (Bioorg Med Chem, 2014).

What all share (assay type): functional
The test system of one assay is HOP-62. Description: Growth inhibition of human HOP62 cells after 48 hrs by SRB assay. The note with it: HOP-62, 48 h.
In another assay the test system is HCT-15. Description: Growth inhibition of human HCT15 cells after 48 hrs by SRB assay. The following applies: HCT-15, 48 h. A general note: The SRB assay estimates cell density from bound dye.
A further assay relates to OVCAR-3. Description: Growth inhibition of human OVCAR3 cells after 48 hrs by SRB assay. The following applies: OVCAR-3, 48 h.
The subject of the next assay is A498. Description: Growth inhibition of human A498 cells after 48 hrs by SRB assay. The note with it: A498, 48 h.
For another assay, the system named is MDA-MB-231. Description: Growth inhibition of human MDA-MB-231 cells after 48 hrs by SRB assay. The note with it: MDA-MB-231, 48 h.
For a further assay, the system named is SNB-75. Description: Growth inhibition of human SNB75 cells after 48 hrs by SRB assay. The note with it: SNB-75, 48 h.
A further assay concerns SW-620. Description: Growth inhibition of human SW620 cells after 48 hrs by SRB assay. The following applies: SW-620, 48 h.
In another assay the test system is MDA-MB-435. Description: Growth inhibition of human MDA-MB-435 cells after 48 hrs by SRB assay. The note with it: MDA-MB-435, 48 h.
The next assay relates to OVCAR-8. Description: Growth inhibition of human OVCAR8 cells after 48 hrs by SRB assay. The following applies: OVCAR-8, 48 h.
For the next assay, the system named is Paracentrotus lividus. Description: Antimitotic activity against sea urchin embryo model assessed as cleavage alteration of fertilized egg compound treated at 8 to 20 mins post-fertilization and 45 to 55 mins prior to first mitotic cycle completion measured 2.5 to 5.5 hrs post-fertilization. In short, it runs like this:
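Fertilized eggs are exposed 8–20 min after fertilization to 2-fold decreasing concentrations. Stocks are 10 mM in DMSO, then diluted 10-fold in 95% EtOH; final DMSO is at most 0.05% and EtOH at most 1%. Embryos are kept as a monolayer, up to 2000 embryos/mL, in filtered seawater at room temperature. The value is the threshold concentration giving cleavage alteration, embryo death before hatching or full mitotic arrest. Duplicates were run.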

Assay [1] is described as follows: Growth inhibition of human OVCAR4 cells after 48 hrs by SRB assay. The note with it: OVCAR-4, 48 h.
A short description of assay [2]: Growth inhibition of human UO31 cells after 48 hrs by SRB assay. The note with it: UO-31, 48 h.
Another assay has as its system CCRF-CEM. Description: Growth inhibition of human CCRF-CEM cells after 48 hrs by SRB assay.
Another assay relates to Malme-3M. Description: Growth inhibition of human MALME-3M cells after 48 hrs by SRB assay.
The next assay relates to SK-MEL-28. Description: Growth inhibition of human SK-MEL-28 cells after 48 hrs by SRB assay. The note with it: SK-MEL-28, 48 h.

The term GI50 denotes the concentration giving 50% growth inhibition. A lower GI50 goes with greater sensitivity of the cells. As to `COc1ccc(-c2nn[nH]c2-c2cc(OC)c(OC)c(OC)c2)cc1`, the GI50 with HOP-62, in the assay with HCT-15, in the assay with OVCAR-3, in the assay with A498, in the assay on MDA-MB-231 and in the assay with SNB-75 was below 10 nM each time. Moreover, the GI50 was below 10 nM with SW-620; below 10 nM in the assay with MDA-MB-435; below 10 nM in the assay on OVCAR-8; below 10 nM in [1]; 1210 nM in assay [2]; below 10 nM with CCRF-CEM. In the assay on Paracentrotus lividus, the EC came out at 0.005 µM.

Regarding `COc1ccc(-c2nn[nH]c2-c2cc(OC)c3c(c2OC)OCO3)cc1`, the GI50 was determined as 899 nM with HOP-62; 454 nM in the assay on HCT-15; 363 nM in the assay on OVCAR-3; 353 nM with A498; 1130 nM in the assay on MDA-MB-231; 437 nM with SNB-75. Also, the GI50 is 385 nM with SW-620; 193 nM in the assay with MDA-MB-435; 1320 nM in the assay with OVCAR-8; 4680 nM in [1]; 2960 nM in assay [2]; 684 nM in the assay on CCRF-CEM. Also, the figures for the GI50 with Malme-3M and with SK-MEL-28 were 766 nM and 1780 nM, respectively. The EC with Paracentrotus lividus worked out at 0.5 µM.
